Data set [1] is described as follows: Lipophilicity by RP-HPLC retention factors. It counts as physicochemical. Particulars: for log kw: 0.1% TFA water/MeOH, values extrapolated to 0% MeOH; for log k30: mobile phase containing 30% MeOH.
A short description of data set [2]: Stability in aqueous media under physiologically relevant conditions. It counts as physicochemical. Particulars: PBS (pH 7.4 and 6.0), 37 °C, 0.5 mM. In short, it runs like this:
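Each complex (0.5 mM) was incubated at 37 °C for 24 h in water, PBS pH 7.4, PBS pH 6.0 and 0.05 M HCl (pH 1.5). Samples taken at 1 and 24 h were analysed by isocratic RP-HPLC on a C18 column at 25 °C, with 0.1% TFA water/MeOH adjusted for elution within 15 min and UV detection at 210 nm.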

The subject of data set [3] is A549 (nonsmall cell lung cancer). To be noted: read-out: IC50, 96 h A549; MTT assay, exposure 96 h; cited from earlier work. Background: Tetrazolium dyes change colour on reduction, which living cells bring about.
Data set [4] is described as follows: Platinum concentration in mouse tissues and serum by ICP-MS. Type of data set: in vivo, Balb/c mice. Particulars: for serum platinum level: CT-26 mice.
For data set [5], the system named is CH1 (ovarian carcinoma). Particulars: read-out: IC50, 96 h CH1; MTT assay, exposure 96 h; cited from earlier work.
Data set [6] has as its system SW480 (colon carcinoma). Particulars: read-out: IC50, 96 h SW480; MTT assay, exposure 96 h; cited from earlier work.
Data set [7] concerns CH1 (ovarian carcinoma). Briefly: MTT cytotoxicity assay, CH1. It counts as cell-based, human. To be noted: CH1 cells. In short, it runs like this:
(§1)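 Adherent cells grown in MEM with 10% FBS, pyruvate, NEAA and glutamine, without antibiotics. Seeded per well at 1.0 × 10³ for CH1 and 2.0 × 10³ for SW480, then settled for 24 h. Serial dilutions of test compound in medium were applied for 96 h continuous exposure at 37 °C. MTT was added for 4 h, formazan dissolved in DMSO, and read at 550 nm (ref 690 nm). IC₅₀ was interpolated from concentration–effect curves, ≥3 independent experiments in triplicate.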

Data set [8] has as its system SW480 (colon carcinoma). Briefly: MTT cytotoxicity assay, SW480. Type of data set: cell-based, human. Particulars: SW480 cells. In short, it runs like this:
as §1

Data set [9] in a line: Aqueous solubility. It counts as physicochemical. To be noted: water.
Data set [10] is described as follows: Reduction by sodium ascorbate, RP-HPLC. To be noted: 15-fold excess sodium ascorbate. Type of data set: physicochemical.
Data set [11] deals with L1210 murine leukemia cells. Kind of data set: Antileukemic activity in vivo. More on the design: species or system female DBA/2J × Balb/c SCID F1 mice. Particulars: L1210 leukemia-bearing mice.
Data set [12] can be described thus: General toxicity in the animal experiments. Particulars: all in vivo experiments, 10-30 mg/kg i.p., mice. Put shortly: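 Test compound in water, given i.p. L1210 model: female DBA/2J × Balb/c SCID F1 mice, 1 × 10⁵ cells i.p. on day 0, dosed 10, 20, 30 mg/kg on days 1, 5, 9, with daily observation and body weight. CT-26 model: female Balb/c mice aged 6–8 weeks, 5 × 10⁵ cells s.c. into the flank, 30 mg/kg on days 4, 7, 11, 14, with daily distress checks.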

Setting [13] is: 9 mg/kg i.v. days 4, 7, 11, 14, day 15.
Setting [14] is: 30 mg/kg i.p. days 4, 7, 11, 14, day 15.

Marks after values point to notes of the source that are not given here.

Take `NCCN.O=C1[O][Pt]2([O]C(=O)C13CCC3)[O]C(=O)C1(CCC1)C(=O)[O]2` [1d, (OC-6-22)-Bis(1,1-cyclobutanedicarboxylato)ethane-1,2-diamineplatinum(IV)]: in data set [1], the log kw was 1.28 ± 0.01 and the “log k30” value is 0.28 ± 0.01.
As to `CCN.CCN.O=C([O-])CC(=O)[O-].O=C([O-])CC(=O)[O-].[Pt+4]` [2b, (OC-6-22)-Bis(ethylamine)bis(malonato)platinum(IV)], the “decomposition after 24 h of incubation in PBS solution” value in data set [2] is reported as less than 10%.
Consider `N.N.O=C([O-])C1(C(=O)[O-])CCC1.[Pt+2]` [carboplatin, reference compound], for which, in [1], the log kw is recorded as −0.36 ± 0.04^c and the “log k30” value is given as −0.80 ± 0.01. Also, the concentration for half-maximal inhibition (IC50) – broadly, the concentration that gives 50% inhibition – in data set [3] is 91000 ± 10000 nM.
Consider `O=C1[O][Pt]2([NH][C@@H]3CCCC[C@H]3[NH]2)[O]C1=O` [oxaliplatin, reference compound], for which the serum platinum level in [4] (9 mg/kg i.v. days 4, 7, 11, 14, 24 h after last application) is given as ~ 0.3 μg/mL. In data set [4] (setting [13]), the platinum in kidney is given as ~ 4.5 μg/g. The platinum in liver in data set [4] (setting [13]) is ~ 2 μg/g. In addition, the IC50 in data set [3] was 980 ± 210 nM; in [5], 180 ± 10 nM; in data set [6], 290 ± 50 nM.
As to `CC(=O)[O][Pt]([NH2])([Cl])([Cl])([NH]C1CCCCC1)[O]C(C)=O` [satraplatin, reference compound], in data set [1], the log kw is reported as 1.63 ± 0.04 and the “log k30” value came to 0.68 ± 0.01.
In the case of “(OC-6-22)-((1R,2R)-Diaminocyclohexane)bis(malonato)-platinum(IV) [4b]”, in data set [1], the log kw is reported as −0.11 ± 0.01 and the “log k30” value was −0.65 ± 0.02. In addition, the “times more potent than 1b” value in data set [7] (versus 1b) is reported as 4 times. For the same molecule, the “times more potent than 2b” value in data set [7] (versus 2b) turned out to be 12 times. Besides, in [7] (versus 3b), the “potency relative to 3b” value is “twice as potent”. In addition, in [7] (versus 5b), the “activity relative to 5b” value is “same activity”. The “times more active than 1b, 2b, and 3b” value in data set [8] (versus 1b, 2b and 3b) is reported as “at least 8 times”. Further, the “times more active than 5b” value in data set [8] (versus 5b) was 6 times. Also, the “decomposition after 24 h of incubation in PBS solution” value in [2] is “no decomposition products were observed”. For the same molecule, the aqueous solubility – broadly, the concentration that dissolves in the medium under given conditions – in [9] is reported as more than 15 mM. In addition, the “complex still in its native form” value in [10] (PBS pH 7.4, 37 °C, after 20 h) is listed as “more than 90%”. Further, the complex intact in data set [10] (unbuffered water, 37 °C, after 24 h) is ~ 95%. Moreover, in data set [11] (10 mg/kg i.p. on days 1, 5, 9), the effect on survival result is “no effect on the survival”. The mice being cured in data set [11] (30 mg/kg i.p. on days 1, 5, 9, n = 4) is given as 3/4. For the same molecule, in data set [4] (30 mg/kg i.p. days 4, 7, 11, 14, 24 h after last application), the serum platinum level is recorded as ~ 3 μg/mL. In [4] (setting [14]), the platinum in kidney was ~ 10.5 μg/g, the platinum in liver is recorded as ~ 15 μg/g, the platinum in lung is given as ~ 5 μg/g and the “platinum in sciatic nerve” value is ~ 1.8 μg/g. Further, the “platinum in tumor tissue” value in [4] (setting [14]) is ~ 5 μg/g. The “serum platinum circulation compared to oxaliplatin-treated mice” value in data set [4] (4b 30 mg/kg i.p. versus oxaliplatin 9 mg/kg i.v., 24 h after last application) amounted to 10 times. Moreover, the “tolerability / signs of toxicity (fatigue, weight loss)” value in data set [12] was “well-tolerated with no signs of toxicity”.

The values above are taken from article PMC4351917 (Journal of medicinal chemistry, 2014).
